# Measurements: ChEMBL document CHEMBL1795296, “Synthesis, structural elucidation, DNA-PK inhibition, homology modelling and anti-platelet activity of morpholino-substituted-1,3-naphth-oxazines” (Bioorg Med Chem, 2011)
# pIC50: −log10 of the molar value.
# Columns and labels:
# Platelet = test: Anti-platelet activity in human blood assessed as inhibition of collagen induced human platelet aggregation; type: functional, cell-based
# Outline: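 Collagen-triggered aggregation measured optically in a two-channel platelet aggregometer.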
# [1] = molecular target: T1, DNA-dependent protein kinase catalytic subunit (Homo sapiens, UniProt P78527); test: Inhibition of purified DNA-PK by ADP-Glo Kinase assay
# Outline: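 Reaction used 5× buffer (250 mM Hepes, 500 mM KCl, 50 mM MgCl2, 1 mM EGTA, 0.5 mM EDTA, 5 mM DTT) diluted to 1×, with BSA and ATP (0.5 mM stock). Drug or water added; 30 °C, 5 min. ADP read by ADP-Glo luminescence; IC50 from curve fitting.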
# [2] = molecular target: T1, DNA-dependent protein kinase catalytic subunit; test: Inhibition of DNA-PK
# Outline: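 The buffer was 1× reaction buffer of Hepes, KCl, MgCl2, EGTA, EDTA and DTT, with drug or water added. Reactions ran 5 min at 30 °C. ADP formed was read by ADP-Glo luminescence, and IC50 was obtained by curve fitting.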
# T1 sequence (P78527 whole entry): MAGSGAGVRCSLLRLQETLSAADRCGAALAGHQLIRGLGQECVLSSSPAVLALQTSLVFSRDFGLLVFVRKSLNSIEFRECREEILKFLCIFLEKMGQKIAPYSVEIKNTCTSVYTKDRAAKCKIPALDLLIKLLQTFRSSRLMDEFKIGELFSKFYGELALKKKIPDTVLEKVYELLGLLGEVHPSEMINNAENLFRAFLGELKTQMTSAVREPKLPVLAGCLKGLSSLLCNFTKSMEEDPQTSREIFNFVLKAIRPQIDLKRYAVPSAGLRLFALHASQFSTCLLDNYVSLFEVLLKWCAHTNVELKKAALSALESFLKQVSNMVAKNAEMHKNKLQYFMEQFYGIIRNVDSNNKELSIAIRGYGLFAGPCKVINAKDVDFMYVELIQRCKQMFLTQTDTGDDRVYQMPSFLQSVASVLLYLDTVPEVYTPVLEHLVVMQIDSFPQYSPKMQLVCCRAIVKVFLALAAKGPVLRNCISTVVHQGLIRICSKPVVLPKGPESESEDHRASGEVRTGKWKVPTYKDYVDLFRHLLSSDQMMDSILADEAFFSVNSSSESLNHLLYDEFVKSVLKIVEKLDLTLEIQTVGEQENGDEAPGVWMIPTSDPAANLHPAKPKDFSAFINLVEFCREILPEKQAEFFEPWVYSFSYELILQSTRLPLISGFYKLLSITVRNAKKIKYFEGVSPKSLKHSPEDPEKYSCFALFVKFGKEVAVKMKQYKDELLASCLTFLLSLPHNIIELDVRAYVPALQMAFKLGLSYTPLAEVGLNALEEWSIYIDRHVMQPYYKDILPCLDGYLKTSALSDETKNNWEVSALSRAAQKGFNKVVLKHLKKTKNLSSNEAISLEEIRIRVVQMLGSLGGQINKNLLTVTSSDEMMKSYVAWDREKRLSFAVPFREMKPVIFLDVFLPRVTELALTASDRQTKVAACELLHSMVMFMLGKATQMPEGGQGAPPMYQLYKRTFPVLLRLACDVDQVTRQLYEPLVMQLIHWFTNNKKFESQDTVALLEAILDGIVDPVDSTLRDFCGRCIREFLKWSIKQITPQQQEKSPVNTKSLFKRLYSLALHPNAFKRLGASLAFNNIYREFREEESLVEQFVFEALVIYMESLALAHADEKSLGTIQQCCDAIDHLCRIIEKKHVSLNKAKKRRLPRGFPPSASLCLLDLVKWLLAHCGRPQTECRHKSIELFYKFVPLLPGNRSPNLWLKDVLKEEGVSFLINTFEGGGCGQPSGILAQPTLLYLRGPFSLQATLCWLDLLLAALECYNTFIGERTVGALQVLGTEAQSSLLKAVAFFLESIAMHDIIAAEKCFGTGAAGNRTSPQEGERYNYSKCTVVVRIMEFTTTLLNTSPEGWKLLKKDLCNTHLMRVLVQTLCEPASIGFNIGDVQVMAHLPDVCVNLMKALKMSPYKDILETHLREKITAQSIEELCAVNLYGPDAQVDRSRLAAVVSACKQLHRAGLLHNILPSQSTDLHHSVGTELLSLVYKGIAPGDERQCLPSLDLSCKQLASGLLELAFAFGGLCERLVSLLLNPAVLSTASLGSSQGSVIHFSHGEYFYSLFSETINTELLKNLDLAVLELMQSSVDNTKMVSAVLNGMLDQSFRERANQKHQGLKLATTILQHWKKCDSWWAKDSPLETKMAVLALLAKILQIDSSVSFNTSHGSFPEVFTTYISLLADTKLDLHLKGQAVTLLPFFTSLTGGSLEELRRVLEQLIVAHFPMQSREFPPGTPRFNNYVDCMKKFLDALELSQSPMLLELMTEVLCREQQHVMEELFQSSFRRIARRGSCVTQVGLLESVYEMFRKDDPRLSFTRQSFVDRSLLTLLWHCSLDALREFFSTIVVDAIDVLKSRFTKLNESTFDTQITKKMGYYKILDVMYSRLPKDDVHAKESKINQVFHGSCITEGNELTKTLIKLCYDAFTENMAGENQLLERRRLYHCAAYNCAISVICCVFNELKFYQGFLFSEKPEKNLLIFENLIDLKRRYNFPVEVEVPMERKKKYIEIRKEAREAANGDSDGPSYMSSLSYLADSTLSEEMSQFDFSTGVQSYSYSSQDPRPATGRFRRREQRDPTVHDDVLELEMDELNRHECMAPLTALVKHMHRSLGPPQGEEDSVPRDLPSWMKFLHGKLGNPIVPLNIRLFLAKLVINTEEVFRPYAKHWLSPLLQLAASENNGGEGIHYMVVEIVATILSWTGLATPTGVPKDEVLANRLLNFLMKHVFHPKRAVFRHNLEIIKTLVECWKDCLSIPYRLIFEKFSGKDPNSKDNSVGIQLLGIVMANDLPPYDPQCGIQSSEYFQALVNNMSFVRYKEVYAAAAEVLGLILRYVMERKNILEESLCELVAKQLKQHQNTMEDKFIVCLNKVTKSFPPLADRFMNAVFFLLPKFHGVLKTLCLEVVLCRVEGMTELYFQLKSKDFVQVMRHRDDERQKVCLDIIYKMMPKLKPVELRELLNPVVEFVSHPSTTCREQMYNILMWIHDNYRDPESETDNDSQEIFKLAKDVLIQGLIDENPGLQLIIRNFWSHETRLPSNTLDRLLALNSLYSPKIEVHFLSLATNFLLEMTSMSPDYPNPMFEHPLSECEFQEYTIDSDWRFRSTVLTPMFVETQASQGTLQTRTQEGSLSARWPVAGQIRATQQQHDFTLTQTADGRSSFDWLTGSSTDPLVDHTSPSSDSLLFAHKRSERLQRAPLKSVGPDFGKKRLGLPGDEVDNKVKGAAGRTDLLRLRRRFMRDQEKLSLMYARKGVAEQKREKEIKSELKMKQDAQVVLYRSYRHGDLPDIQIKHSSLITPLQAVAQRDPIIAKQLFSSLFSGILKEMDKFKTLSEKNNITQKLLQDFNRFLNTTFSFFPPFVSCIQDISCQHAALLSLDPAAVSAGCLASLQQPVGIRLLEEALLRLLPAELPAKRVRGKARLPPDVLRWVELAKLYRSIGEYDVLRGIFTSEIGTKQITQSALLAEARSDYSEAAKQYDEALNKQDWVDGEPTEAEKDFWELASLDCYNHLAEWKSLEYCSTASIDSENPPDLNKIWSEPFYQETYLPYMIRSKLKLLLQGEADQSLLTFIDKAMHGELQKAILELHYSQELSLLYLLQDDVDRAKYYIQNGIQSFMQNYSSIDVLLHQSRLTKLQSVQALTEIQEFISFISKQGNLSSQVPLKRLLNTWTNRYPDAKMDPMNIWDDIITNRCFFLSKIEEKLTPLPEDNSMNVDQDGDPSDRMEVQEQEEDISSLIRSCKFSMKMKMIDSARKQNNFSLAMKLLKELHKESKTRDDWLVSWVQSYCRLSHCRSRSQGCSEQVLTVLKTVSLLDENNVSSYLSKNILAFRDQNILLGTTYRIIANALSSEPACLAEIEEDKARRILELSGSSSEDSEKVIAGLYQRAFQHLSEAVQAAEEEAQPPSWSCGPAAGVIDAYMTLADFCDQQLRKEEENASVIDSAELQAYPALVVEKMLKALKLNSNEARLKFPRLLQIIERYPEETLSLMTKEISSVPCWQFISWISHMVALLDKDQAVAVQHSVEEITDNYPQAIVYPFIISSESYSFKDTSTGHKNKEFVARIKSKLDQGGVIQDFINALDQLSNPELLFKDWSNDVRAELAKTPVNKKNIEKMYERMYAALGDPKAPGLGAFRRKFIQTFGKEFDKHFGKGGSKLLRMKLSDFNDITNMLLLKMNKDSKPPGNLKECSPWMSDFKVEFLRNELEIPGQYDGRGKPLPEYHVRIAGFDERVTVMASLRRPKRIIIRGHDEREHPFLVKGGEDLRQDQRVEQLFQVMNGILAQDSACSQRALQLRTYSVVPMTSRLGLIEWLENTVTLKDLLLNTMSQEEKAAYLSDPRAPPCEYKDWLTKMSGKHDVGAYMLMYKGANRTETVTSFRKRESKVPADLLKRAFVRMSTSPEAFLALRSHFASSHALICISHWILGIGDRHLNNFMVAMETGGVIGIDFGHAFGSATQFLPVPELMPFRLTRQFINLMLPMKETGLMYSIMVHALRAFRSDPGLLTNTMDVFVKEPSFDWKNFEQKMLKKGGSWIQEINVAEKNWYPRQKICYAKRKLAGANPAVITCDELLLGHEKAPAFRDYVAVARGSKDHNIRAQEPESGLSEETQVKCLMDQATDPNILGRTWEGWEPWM
SMILES,pIC50 (Platelet),pIC50 [1],pIC50 [2]
O=c1cc(N2CCOCC2)oc2c1ccc1ccccc12,,,6.52
O=c1nc(N2CCOCC2)oc2cc3c(OCc4ccccn4)cccc3cc12,≤ 4.00,6.03,
O=c1nc(N2CCOCC2)oc2cc3ccccc3cc12,3.81,5.19,
O=c1nc(N2CCOCC2)oc2c1cc(OCc1cccnc1)c1ccccc12,4.00,6.14,
CN1CCN(CCOc2cc3c(=O)nc(N4CCOCC4)oc3c3ccccc23)CC1,4.00,6.12,
O=c1nc(N2CCOCC2)oc2c1ccc1ccccc12,3.55,6.38,
O=c1nc(N2CCOCC2)oc2c1cc(OCc1ccccn1)c1ccccc12,4.00,5.61,
O=c1nc(N2CCOCC2)oc2ccc3ccccc3c12,3.35,6.14,

# Results, then the compound that gave them:
pIC50 (Platelet),pIC50 [1],pIC50 [2],SMILES
4.00,6.72,,CN1CCN(CCOc2ccc3cc4oc(N5CCOCC5)nc(=O)c4cc3c2)CC1
4.00,7.02,,O=c1nc(N2CCOCC2)oc2cc3ccc(OCc4ccccn4)cc3cc12
4.26,5.77,,O=c1nc(N2CCOCC2)oc2cc3ccc(OCc4cccnc4)cc3cc12
4.00,5.51,,CN1CCN(CCOc2cccc3cc4c(=O)nc(N5CCOCC5)oc4cc23)CC1
4.07,6.48,,O=c1nc(N2CCOCC2)oc2cc3c(OCc4cccnc4)cccc3cc12
